Reference: ChEMBL document CHEMBL3351670, “Discovery of Tröger's base analogues as selective inhibitors against human breast cancer cell line: design, synthesis and cytotoxic evaluation” (Eur J Med Chem, 2014)
pIC50: −log10 of the molar value.

Experiments:
Type in all cases: functional, cell-based
MDA-MB-231 = assay: Cytotoxicity against human MDA-MB-231 cells assessed as growth inhibition after 48 hrs by MTT assay; details: MDA-MB-231, 48 h
Method in brief: (§1)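 MTT assay in triplicate. Cells were seeded at 10,000 cells/[…] per well in medium with 10% serum and allowed to adhere for 24 h in a humid 5% CO₂ chamber. After 48 h, MTT solution was added and cells were incubated 2 h more. Medium was then removed and DMSO added to dissolve the formazan. IC50 was taken as the concentration giving 50% growth inhibition.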

A549 = assay: Cytotoxicity against human A549 cells assessed as growth inhibition after 48 hrs by MTT assay; details: A549, 48 h; method in brief: as §1
SK-N-SH = assay: Cytotoxicity against human SK-N-SH cells assessed as growth inhibition after 48 hrs by MTT assay; method in brief: as §1

SMILES | pIC50 (MDA-MB-231) | pIC50 (A549) | pIC50 (SK-N-SH)
Cc1ccc(N(C)C2N3Cc4cc(Br)ccc4N2Cc2cc(Br)ccc23)cc1 | < 4.00 | < 4.00 | < 4.00
COc1cccc2c1C(=O)c1c(O)c3c(c(O)c1C2=O)C[C@@](O)(C(=O)CO)C[C@@H]3O[C@H]1C[C@H](N)[C@H](O)[C@H](C)O1 [DOXORUBICIN] | 5.22 | 5.09 | 5.07
Cc1ccc2c(c1)CN1c3ccc(C)cc3CN2C1N1CCCCC1 | 4.08 | < 4.00 | 4.91
CN(C)C1N2Cc3cc(OCCN4CCOCC4)ccc3N1Cc1cc(OCCN3CCOCC3)ccc12 | 5.32 |  | 
CN(C)C1N2Cc3cc(Br)ccc3N1Cc1cc(Br)ccc12 | < 4.00 | < 4.00 | < 4.00
COc1cc2c(cc1OC)N1Cc3cc(OC)c(OC)cc3N(C2)C1N(C)c1ccccc1 | 4.06 | < 4.00 | < 4.00
COc1ccc2c(c1)CN1c3ccc(OC)cc3CN2C1N(C)c1ccc(C)cc1 | 4.97 | < 4.00 | < 4.00
c1cn(CCOc2ccc3c(c2)CN2CN3Cc3cc(OCCn4ccnc4)ccc32)cn1 | 4.37 |  | 
CN(C)C1N2Cc3cc(OCCn4ccnc4)ccc3N1Cc1cc(OCCn3ccnc3)ccc12 | < 4.00 |  | 
COc1ccc2c(c1)CN1c3ccc(OC)cc3CN2C1N(C)C | < 4.00 | < 4.00 | < 4.00
Ic1ccc2c(c1)CN1c3ccc(I)cc3CN2C1N1CCOCC1 | < 4.00 | < 4.00 | < 4.00
CN(C)C1N2Cc3ccccc3N1Cc1ccccc12 | < 4.00 | < 4.00 | < 4.00
c1ccc(CC2CCN(CCOc3ccc4c(c3)CN3CN4Cc4cc(OCCN5CCC(Cc6ccccc6)CC5)ccc43)CC2)cc1 | 4.19 |  | 
c1ncn(CCOc2ccc3c(c2)CN2CN3Cc3cc(OCCn4cncn4)ccc32)n1 | < 4.00 |  | 
Fc1ccc(N2CCN(CCOc3ccc4c(c3)CN3CN4Cc4cc(OCCN5CCN(c6ccc(F)cc6)CC5)ccc43)CC2)cc1 | 5.32 |  | 
COc1ccc2c(c1)CN1CN2Cc2cc(OC)ccc21 | < 4.00 | < 4.00 | < 4.00
Ic1ccc2c(c1)CN1c3ccc(I)cc3CN2C1N1CCCCC1 | < 4.00 | < 4.00 | < 4.00
CN(C)C1N2Cc3cc(OCCn4cncn4)ccc3N1Cc1cc(OCCn3cncn3)ccc12 | 4.39 |  | 
CN(c1ccccc1)C1N2Cc3cc(Br)ccc3N1Cc1cc(Br)ccc12 | 4.84 | < 4.00 | < 4.00
COc1cc2c(cc1OC)N1Cc3cc(OC)c(OC)cc3N(C2)C1N(C)C | 4.11 | < 4.00 | < 4.00
Cc1ccc2c(c1)CN1c3ccc(C)cc3CN2C1N(C)C | 4.21 | < 4.00 | < 4.00
Brc1ccc2c(c1)CN1c3ccc(Br)cc3CN2C1N1CCCCC1 | < 4.00 | < 4.00 | < 4.00
CC(C)c1ccc2c(c1)CN1c3ccc(C(C)C)cc3CN2C1N(C)C | 4.24 | < 4.00 | < 4.00
c1ccc(-n2nnnc2SCCOc2ccc3c(c2)CN2CN3Cc3cc(OCCSc4nnnn4-c4ccccc4)ccc32)cc1 | < 4.00 |  | 
Cc1ccc2c(c1)CN1c3ccc(C)cc3CN2C1N(C)c1ccccc1 | 4.14 | < 4.00 | < 4.00
Cc1ccc2c(c1)CN1c3ccc(C)cc3CN2C1N1CCOCC1 | < 4.00 | < 4.00 | < 4.00
CC(C)(C)OC(=O)N1CCN(CCOc2ccc3c(c2)CN2CN3Cc3cc(OCCN4CCN(C(=O)OC(C)(C)C)CC4)ccc32)CC1 | 5.29 |  | 
COc1ccccc1N1CCN(CCOc2ccc3c(c2)CN2CN3Cc3cc(OCCN4CCN(c5ccccc5OC)CC4)ccc32)CC1 | 5.24 |  | 
c1cc2c(cc1OCCN1CCOCC1)CN1CN2Cc2cc(OCCN3CCOCC3)ccc21 | 5.37 |  | 
Clc1ccc(C(c2ccccc2)N2CCN(CCOc3ccc4c(c3)CN3CN4Cc4cc(OCCN5CCN(C(c6ccccc6)c6ccc(Cl)cc6)CC5)ccc43)CC2)cc1 (racemic) | 4.24 |  | 
